ChEMBL document CHEMBL2417437, “A hit to lead discovery of novel N-methylated imidazolo-, pyrrolo-, and pyrazolo-pyrimidines as potent and selective mTOR inhibitors” (Bioorg Med Chem Lett, 2013)

Key:
MCF7 = assay: Antiproliferative activity against human MCF7 cells expressing neo/Her2 assessed as cell viability after 3 days by CellTiter-Glo assay; type: functional, cell-based; conditions: MCF7, 72 h
Outline: (§1)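 Three-day cell viability assay in PTEN-null NCI-PC3 prostate carcinoma cells and in MCF7 neo/HER2 cells, read as antiproliferative activity.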

[1] = target: T1, Serine/threonine-protein kinase mTOR (Homo sapiens, UniProt P42345); assay: Inhibition of mTOR in PTEN deficient human PC3 cells assessed as inhibition of p70S6K phosphorylation; type: cell-based, PC-3
[2] = target: Phosphatidylinositol 4,5-bisphosphate 3-kinase catalytic subunit alpha isoform (Homo sapiens, UniProt P42336); assay: Displacement of TAMRA-PIP3 from PI3Kalpha GRP-1 pleckstrin homology domain (unknown origin) assessed as formation of 3,4,5-inositoltriphosphate after 30 mins by fluorescence polarization assay
[3] = target: T2, Phosphatidylinositol 4,5-bisphosphate 3-kinase catalytic subunit delta isoform (Homo sapiens, UniProt O00329); assay: Displacement of TAMRA-PIP3 from PI3Kdelta GRP-1 pleckstrin homology domain (unknown origin) assessed as formation of 3,4,5-inositoltriphosphate after 30 mins by fluorescence polarization assay
T2 sequence (O00329 whole entry): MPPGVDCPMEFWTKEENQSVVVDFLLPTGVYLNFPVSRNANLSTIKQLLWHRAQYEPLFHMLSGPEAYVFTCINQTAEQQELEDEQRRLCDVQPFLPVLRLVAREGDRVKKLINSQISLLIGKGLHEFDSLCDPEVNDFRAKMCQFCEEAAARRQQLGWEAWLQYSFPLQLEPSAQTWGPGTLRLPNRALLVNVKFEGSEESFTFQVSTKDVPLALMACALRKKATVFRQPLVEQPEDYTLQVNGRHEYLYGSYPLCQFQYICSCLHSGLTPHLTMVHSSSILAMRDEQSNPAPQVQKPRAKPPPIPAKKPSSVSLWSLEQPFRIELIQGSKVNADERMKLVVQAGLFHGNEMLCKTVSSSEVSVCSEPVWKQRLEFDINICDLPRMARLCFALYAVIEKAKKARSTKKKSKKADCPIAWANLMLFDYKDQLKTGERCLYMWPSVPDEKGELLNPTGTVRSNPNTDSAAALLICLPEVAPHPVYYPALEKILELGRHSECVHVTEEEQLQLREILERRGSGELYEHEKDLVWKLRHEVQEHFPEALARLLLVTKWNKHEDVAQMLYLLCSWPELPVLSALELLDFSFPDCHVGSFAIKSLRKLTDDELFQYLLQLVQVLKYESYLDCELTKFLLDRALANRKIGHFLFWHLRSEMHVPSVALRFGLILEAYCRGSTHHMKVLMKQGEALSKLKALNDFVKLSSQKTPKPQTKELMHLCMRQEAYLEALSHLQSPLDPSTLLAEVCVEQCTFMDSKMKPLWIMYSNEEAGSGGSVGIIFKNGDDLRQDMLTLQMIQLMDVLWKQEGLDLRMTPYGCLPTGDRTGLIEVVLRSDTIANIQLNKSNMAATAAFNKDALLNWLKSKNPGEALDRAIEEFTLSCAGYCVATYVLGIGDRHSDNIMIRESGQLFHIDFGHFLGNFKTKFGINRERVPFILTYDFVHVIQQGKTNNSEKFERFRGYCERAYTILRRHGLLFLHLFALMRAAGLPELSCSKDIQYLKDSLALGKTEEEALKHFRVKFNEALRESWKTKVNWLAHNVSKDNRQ

[4] = target: T1, Serine/threonine-protein kinase mTOR; assay: Inhibition of mTOR in PTEN deficient human PC3 cells assessed as inhibition of Akt phosphorylation at Ser473; type: cell-based, PC-3
PC-3 = assay: Antiproliferative activity against PTEN deficient human PC3 cells assessed as cell viability after 3 days by CellTiter-Glo assay; type: functional, cell-based; conditions: PC-3, 72 h; outline: as §1
Homo sapiens [5] = species on record: Homo sapiens; assay: Selectivity ratio of IC50 for PI3Kdelta (unknown origin) to Ki for human recombinant mTOR (1360-2549)
Outline: (§2)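 Ratio of two biochemical values. The PI3K IC50 (PI3Kα or PI3Kδ) comes from a fluorescence polarization kinase assay. The mTOR Ki comes from a LanthaScreen FRET assay on the recombinant mTOR kinase domain. Each value is from at least two separate determinations, with typical variation under 30%.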

Homo sapiens [6] = species on record: Homo sapiens; assay: Selectivity ratio of IC50 for PI3Kalpha (unknown origin) to Ki for human recombinant mTOR (1360-2549); outline: as §2
[7] = target: T1, Serine/threonine-protein kinase mTOR; assay: Inhibition of human recombinant mTOR (1360-2549) expressed in insect cells assessed as phosphorylation of recombinant (GFP)-4-EBP1 after 30 mins by LanthaScreen FRET assay
[8] = target: T1, Serine/threonine-protein kinase mTOR; assay: Inhibition of mTOR (unknown origin)
[9] = Efflux ratio of apparent permeability in MDCK cells; type: ADME, cell-based, Canis lupus familiaris; conditions: dog
[10] = Apparent permeability across basolateral to apical side in MDCK cells; type: ADME, cell-based, Canis lupus familiaris; conditions: dog
[11] = Volume of distribution at steady state in iv dosed mouse; type: ADME, organism-based; conditions: in vivo, read-out: Vdss
[12] = Oral bioavailability in mouse at 25 mg/kg; type: ADME, organism-based; conditions: in vivo
Outline: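 Mice were given a 25 mg/kg oral dose as a suspension in MCT. Bioavailability was reported as %F.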

[13] = Plasma clearance in iv dosed mouse; type: ADME, organism-based

Chain of Phosphatidylinositol 4,5-bisphosphate 3-kinase catalytic subunit alpha isoform (P42336 whole entry, the tested form may be a part, canonical isoform): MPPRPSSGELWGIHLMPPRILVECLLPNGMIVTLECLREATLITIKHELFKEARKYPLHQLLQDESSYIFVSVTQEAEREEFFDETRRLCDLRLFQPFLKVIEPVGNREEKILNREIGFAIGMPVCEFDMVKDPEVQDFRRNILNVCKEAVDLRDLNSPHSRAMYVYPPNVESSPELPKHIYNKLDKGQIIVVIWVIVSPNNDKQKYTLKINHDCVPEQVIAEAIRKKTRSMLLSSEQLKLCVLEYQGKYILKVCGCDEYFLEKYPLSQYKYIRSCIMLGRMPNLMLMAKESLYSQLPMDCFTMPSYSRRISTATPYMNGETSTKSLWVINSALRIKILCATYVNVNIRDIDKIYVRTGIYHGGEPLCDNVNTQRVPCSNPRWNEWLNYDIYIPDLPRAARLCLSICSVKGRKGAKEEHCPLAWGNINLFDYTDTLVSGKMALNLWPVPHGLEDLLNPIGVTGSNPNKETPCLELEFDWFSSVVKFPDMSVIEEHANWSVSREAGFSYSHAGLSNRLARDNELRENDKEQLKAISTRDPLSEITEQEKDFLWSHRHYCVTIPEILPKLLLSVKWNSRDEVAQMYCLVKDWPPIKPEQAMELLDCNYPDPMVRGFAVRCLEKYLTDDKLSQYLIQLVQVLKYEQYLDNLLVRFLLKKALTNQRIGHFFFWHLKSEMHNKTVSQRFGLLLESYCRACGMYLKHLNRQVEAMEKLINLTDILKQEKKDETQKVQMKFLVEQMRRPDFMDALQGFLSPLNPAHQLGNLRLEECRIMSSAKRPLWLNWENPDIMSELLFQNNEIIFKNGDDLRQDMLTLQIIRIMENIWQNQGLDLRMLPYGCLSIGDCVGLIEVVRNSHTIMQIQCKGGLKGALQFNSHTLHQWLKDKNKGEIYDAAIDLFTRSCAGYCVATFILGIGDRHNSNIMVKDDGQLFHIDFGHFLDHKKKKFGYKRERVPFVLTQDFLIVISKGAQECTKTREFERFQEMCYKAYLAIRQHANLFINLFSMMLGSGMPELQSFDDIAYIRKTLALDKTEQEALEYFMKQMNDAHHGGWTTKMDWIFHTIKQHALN

Row | SMILES | EC50 (MCF7) | IC50 [1] | Ki [2] | Ki [3] | IC50 [4] | EC50 (PC-3) | Ki [7] | also measured
1 | CCNC(=O)Nc1ccc(-c2nc(N3CCOC[C@@H]3CC)c3c(ncn3C)n2)cc1 | 518 nM | 153 nM | – | – | 69 nM | 737 nM | – | Ratio (Homo sapiens [5]): > 2600; IC50 [2]: > 10000 nM; IC50 [3]: > 10000 nM; Ratio (Homo sapiens [6]): > 2600
2 | CCNC(=O)Nc1ccc(-c2nc(N3CCOC[C@@H]3C)c3c(n2)nc(C(C)(C)O)n3C)cc1 | – | – | 7000 nM | 7300 nM | – | – | – | –
3 | CCNC(=O)Nc1ccc(-c2nc(N3C[C@@H]4C[C@H]3CO4)c3c(cnn3C)n2)cc1 | 1700 nM | 270 nM | 5140 nM | 5150 nM | 340 nM | 2900 nM | 28 nM | –
4 | CCNC(=O)Nc1ccc(-c2nc(N3CCOC[C@@H]3C)c3c(cnn3C)n2)cc1 | 760 nM | 47 nM | > 10000 nM | > 10000 nM | 8 nM | 420 nM | 8 nM | efflux ratio [9]: 0.55; Papp B→A [10]: 8.6 ×10⁻⁶ cm/s; Vd [11]: 0.36 L/kg; bioavailability [12]: 4.4%; clearance [13]: 13 mL/min/kg
5 | CC(C)(O)c1nc2c(N3CCOCC3)nc(-c3cnc(N)nc3)nc2n1CCO | – | – | 2 nM | 4 nM | – | – | – | Ki [8]: 72 nM
6 | CCNC(=O)Nc1ccc(-c2nc(N3CCOC[C@H]3C)c3c(ncn3C)n2)cc1 | – | – | – | – | – | – | – | IC50 [2]: 5800 nM; IC50 [3]: 4000 nM
7 | CCNC(=O)Nc1ccc(-c2nc(N3CCCOCC3)c3c(ncn3C)n2)cc1 | – | 8900 nM | – | – | 7200 nM | – | – | Ratio (Homo sapiens [5]): 61; IC50 [2]: 6400 nM; IC50 [3]: 7300 nM; Ratio (Homo sapiens [6]): 53
8 | CCNC(=O)Nc1ccc(-c2nc(N3CCOC[C@@H]3C)c3ncn(C)c3n2)cc1 | – | – | 370 nM | 890 nM | – | – | 12 nM | –
9 | CCNC(=O)Nc1ccc(-c2nc(N3CCOC[C@@H]3C)c3ncn(CC)c3n2)cc1 | – | – | 380 nM | 630 nM | – | – | 8 nM | –

The next lines start with results.

Row | EC50 (MCF7) | IC50 [1] | Ki [2] | Ki [3] | IC50 [4] | EC50 (PC-3) | Ki [7] | SMILES | also measured
10 | 160 nM | 8 nM | 5800 nM | > 10000 nM | 4 nM | 86 nM | – | CCNC(=O)Nc1ccc(-c2nc(N3CCOC[C@@H]3CC)c3c(n2)c(C)nn3C)cc1 | –
11 | – | – | – | – | – | – | 150 nM | CCNC(=O)Nc1ccc(-c2nc(N3CCOCC3)c3c(ncn3C)n2)cc1 | –
12 | – | – | 190 nM | 160 nM | – | – | 9.5 nM | CCNC(=O)Nc1ccc(-c2nc(N3CCOC[C@@H]3C)c3nc(C(C)(C)O)n(CCO)c3n2)cc1 | Ki [8]: 9 nM
13 | 9000 nM | 110 nM | > 10000 nM | > 10000 nM | 77 nM | 1900 nM | 19 nM | CCNC(=O)Nc1ccc(-c2nc(N3CCOC[C@@H]3C)c3c(ccn3C)n2)cc1 | –
14 | 260 nM | 15 nM | 3400 nM | > 10000 nM | 8 nM | 130 nM | 1 nM | CCNC(=O)Nc1ccc(-c2nc(N3CCOC[C@@H]3CC)c3c(cnn3C)n2)cc1 | –
15 | 1300 nM | – | > 10000 nM | > 10000 nM | – | 290 nM | – | CCNC(=O)Nc1ccc(-c2nc(N3CCOC[C@@H]3C)c3c(ncn3C)n2)cc1 | –
16 | – | – | > 10000 nM | > 10000 nM | – | – | – | CCNC(=O)Nc1ccc(-c2nc(N3CCOC[C@@H]3C)c3c(ncn3CC)n2)cc1 | –
17 | 420 nM | 40 nM | > 10000 nM | > 10000 nM | 11 nM | 280 nM | 6 nM | CCNC(=O)Nc1ccc(-c2nc(N3CCOC[C@@H]3CC)c3c(ccn3C)n2)cc1 | –
18 | – | – | 390 nM | 490 nM | – | – | 7 nM | CCNC(=O)Nc1ccc(-c2nc(N3CCOC[C@@H]3C)c3nc(C(C)(C)O)n(C)c3n2)cc1 | –
